Reference: paper PMC6425477 (ACS chemical biology, 2018)

Tests used:
[1] = tested on: GBM PDX cell lines, D456, GBM157, and 1016; assay: 2-NBDG glucose uptake in three GBM PDX cell lines; type: cell-based, human; settings: 50 μM; all cells tested (D456, GBM157, 1016)
Outline: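 2-NBDG uptake in D456, GBM157 and 1016 GBM PDX cells, run per the manufacturer's protocol. Test compound (DMSO stock) at 50 μM. Data averaged from 2 experiments with n=3 per group. Compared by one-way ANOVA with Tukey's multiple comparisons.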

GBM PDX cells = assay: Extracellular flux analysis glycolytic stress test; type: cell-based, human; settings: 50 μM; for increase in ECAR following the addition of oligomycin: 4 hours
Outline: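 Glycolysis stress test on a Seahorse XF96 flux analyzer in GBM PDX cells. Cells were glucose-starved with test compound at 50 μM for 4 h, then given glucose, oligomycin and 2-DG in turn. Glycolysis = ECAR after glucose minus basal. Capacity and reserve are derived from ECAR before and after 2-DG and oligomycin. Two experiments, n=6; mean ± sem; Student's t-test versus control.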

D456 GBM PDX cells [2] = assay: 2-deoxyglucose; type: cell-based, human
D456 GBM PDX cells [3] = assay: Glucose uptake; type: cell-based, human
Outline: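 D456 GBM PDX cells were given test compound over a range of concentrations. Glucose uptake was read by 2-NBDG, per the manufacturer's protocol. IC50 for glucose uptake came from a curve-fit model.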

D456 GBM PDX cells [4] = assay: Cell growth; type: cell-based, human
Outline: (§1)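 D456 pediatric primary GBM PDX cells and normal human astrocytes were treated in the same manner with test compound (DMSO stock) at 5, 20 and 50 μM for 7 days. Growth was read by cell titer. IC50 came from non-linear regression. D456 and NHA were compared by one-way ANOVA with Dunnett's multiple comparisons.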

[5] = tested on: normal human astrocytes (NHAs); assay: Cell growth / toxicity in normal human astrocytes; type: cell-based; settings: for growth inhibition of GBM PDX cells compared to NHAs: D456 GBM PDX vs NHAs, 5, 20, 50 μM, 7 days
Outline: as §1

GLUT1 = settings: pharmacological inhibition of GLUT1; cited from earlier work
[6] = dose-response, Supporting Information Figure 3c

Compound | inhibition of glucose uptake (2-NBDG) [1] | glycolytic capacity (ECAR before 2-DG minus ECAR after 2-DG) (GBM PDX cells) | glycolytic reserve capacity (ECAR after Oligo minus ECAR before Oligo) (GBM PDX cells) | increase in ECAR following the addition of oligomycin (GBM PDX cells) | decrease in glucose uptake (2-DG) (D456 GBM PDX cells [2]) | glucose uptake compared to control (2-DG) (D456 GBM PDX cells [2]) [%] | IC50 (D456 GBM PDX cells [3]; read-out: IC50 for glucose uptake, Supporting Information Figure 3c) [µM] | IC50 (D456 GBM PDX cells [4]; read-out: IC50 for growth inhibition, D456 GBM PDX cells, 7 days) [µM] | toxicity to NHAs [5] | growth inhibition of GBM PDX cells compared to NHAs [5] | tumor formation capabilities of TICs (GLUT1) | ECAR ascribed to glycolysis after injection of glucose (GBM PDX cells; 4 hours glucose starvation before glucose) | plateau of glucose uptake inhibition (D456 GBM PDX cells [3]; [6]) [%] | threshold concentration at which glucose uptake inhibition plateaus (D456 GBM PDX cells [3]; [6]) | inhibition of D456 GBM PDX cell growth (in words) (D456 GBM PDX cells [4]; 5 μM) | inhibition of glucose uptake (in words) (D456 GBM PDX cells [3]; D456 GBM PDX cells, Supporting Information Figures 4 and 5) | GBM PDX cell growth (in words) (D456 GBM PDX cells [4]; GBM PDX cells, line not given, Supplementary Figure 5b)
O=C1CC(c2cccc3[nH]ccc23)c2ccc(NC(=O)c3cccnc3)cc2N1 (stereo not shown) [SRI-37684] | 40–50% | decrease | decrease | inhibited an increase in ECAR | ~50% | 50 | 33 | 8.6 | minimal toxicity | significantly stronger growth inhibition | – | – | – | – | – | – | –
O=C(Oc1cccc(F)c1OC(=O)c1cccc(O)c1)c1cccc(O)c1 [WZB117, 2-Fluoro-6-(m-hydroxybenzoyloxy) Phenyl m-Hydroxybenzoate] | – | – | – | – | – | – | – | – | – | – | decrease the tumor formation capabilities of TICs | – | – | – | – | – | –
O=C1CC(c2ccc(-c3ccn[nH]3)s2)c2cc(N3CCNC3=O)ccc2N1 (stereo not shown) [SRI-37683] | 40–50% | decrease | decrease | inhibited an increase in ECAR | approximately 40% | 60 | – | – | minimal toxicity | significantly stronger growth inhibition | – | significantly inhibited | ~50 | approximately 3 μM | almost completely inhibited | – | –
O=c1c(-c2ccc(O)cc2)coc2cc(O)cc(O)c12 [genistein, reference compound] | – | – | – | – | – | – | – | – | – | – | – | – | – | – | – | inhibited glucose uptake | did reduce GBM PDX cell growth
